Measured values published in ChEMBL document CHEMBL1128557, “Synthesis, antitumor activity, and chemical properties of silaplatin and related platinum (II) and platinum (IV) complexes derived from beta-silyl amines” (J Med Chem, 1995).
Values joined by “and” are separate entries in the source; they are usually repeats but may differ in a detail not shown here. Equal values may be shown once.

Columns and labels:
Tumor Cell line [1] = assay: The compound was evaluated in vitro for the log10 molecular concentration that caused 50 % of 60 human tumor cell line kills; format: ADME, cell-based
Procedure, shortened: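 Human tumor cell lines (leukemia, non-small-cell lung, ovarian, renal) were preincubated 24 h. Platinum complexes were then added as five 10-fold dilutions, 0.01–100 μM, for 48 h, followed by in situ fixation and staining, with solubilized stain read spectrophotometrically. Log LC50 (50% cell kill) was averaged across cell lines within one experiment.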

Mus musculus [2] = assay: The compound was evaluated for the mean body weight change (BWC) in mice infected with cisplatin sensitive L1210 Leukemia (dose 10 mg/kg, ip),day 5; format: functional, organism-based; parameters: dose 10 mg/kg
Procedure, shortened: (§1)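 CD2F1 mice implanted ip on day 0 with 10^5 L1210/0 (parent) leukemia cells, in groups of 6 or 10 (20 or 30 controls). Complexes given ip in saline plus Tween 80 on days 1, 5 and 9. BWC is the group mean weight change, day 5 minus day 1. MST is median survival and %ILS is calculated from MST, both from dying mice only, excluding day 30 survivors.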

Mus musculus [3] = assay: The compound was evaluated for the median survival time (MST) in mice infected with cisplatin sensitive L1210 Leukemia (dose 5 mg/kg, ip), day 1; format: functional, organism-based; parameters: dose 5 mg/kg; procedure, shortened: as §1
Tumor Cell line [4] = assay: Evaluated in vitro for the log10 molecular concentration that caused 50 % inhibition of tumor growth of 60 human tumor cell lines; format: functional, cell-based
Procedure, shortened: (§2)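 Cells preincubated 24 h, then exposed to the agent at five 10-fold dilutions (0.01–100 μM for the platinum complexes) for 48 h. Cells fixed in situ and stained; solubilized stain read spectrophotometrically. Panel of leukemia, non-small-cell lung, ovarian and renal lines. Log GI50 or TGI taken per cell line in one experiment, then averaged across lines.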

Mus musculus [5] = assay: The compound was evaluated for the median survival time (MST) in mice infected with cisplatin resistant L1210 Leukemia (dose 15 mg/kg, ip), day 1; format: functional, organism-based; parameters: dose 15 mg/kg
Procedure, shortened: (§3)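 On day 0, 10⁵ parent or cisplatin-resistant L1210 cells were implanted ip into CD2F1 mice, 6 or 10 per dose group (20 or 30 controls). Dosing was ip on days 1, 5 and 9 in saline plus Tween 80. Median survival time was taken from dying mice only, excluding day-30 survivors. Both sublines were tested concurrently.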

Mus musculus [6] = organism: Mus musculus; assay: The compound was evaluated for the percentage increase in life span (ILS) based on dying mice only (excludes day survivors) for following doses against L1210 Leukemia cell line, day1; format: functional, organism-based; procedure, shortened: as §1
Mus musculus [7] = assay: The compound was evaluated for the median survival time (MST) in mice infected with cisplatin sensitive L1210 Leukemia (dose 20 mg/kg, ip), day 1; format: functional, organism-based; parameters: dose 20 mg/kg; procedure, shortened: as §1
Mus musculus [8] = assay: The compound was evaluated for the mean body weight change (BWC) in mice infected with cisplatin sensitive L1210 Leukemia (dose 80 mg/kg, ip),day 9; format: functional, organism-based; parameters: dose 80 mg/kg; procedure, shortened: as §1
Mus musculus [9] = assay: The compound was evaluated for the median survival time (MST) in mice infected with cisplatin sensitive L1210 Leukemia (dose 30 mg/kg, ip), day 1; format: functional, organism-based; parameters: dose 30 mg/kg; procedure, shortened: as §1
Mus musculus [10] = organism: Mus musculus; assay: The compound was evaluated for the percentage increase in life span (ILS) based on dying mice only (excludes day 15 survivors) for following doses against L1210 Leukemia cell line, day1; format: functional, organism-based
Mus musculus [11] = assay: The compound was evaluated for the mean body weight change (BWC) in mice infected with cisplatin sensitive L1210 Leukemia (dose 40 mg/kg, ip),day 1; format: functional, organism-based; parameters: dose 40 mg/kg; procedure, shortened: as §1
Mus musculus [12] = organism: Mus musculus; assay: The compound was evaluated for the percentage increase in life span (ILS) based on dying mice only (excludes day 20 survivors) for following doses against L1210 Leukemia cell line, day1; format: functional, organism-based
Mus musculus [13] = organism: Mus musculus; assay: The compound was evaluated for the percentage increase in life span (ILS) based on dying mice only (excludes day 20 survivors) for following doses against L1210 Leukemia cell line, day5; format: functional, organism-based
Mus musculus [14] = assay: The compound was evaluated for the mean body weight change (BWC) in mice infected with cisplatin resistant L1210 Leukemia (dose 15 mg/kg, ip),day 1; format: functional, organism-based; parameters: dose 15 mg/kg
Procedure, shortened: (§4)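 CD2F1 mice, 6 or 10 per dose group (20 or 30 controls), were implanted ip on day 0 with 10⁵ L1210/0 (parent) or L1210/cisplatin (resistant) leukemia cells. Complexes were given ip in saline plus Tween 80 on days 1, 5 and 9. Read-out was mean body weight change per group, day 5 minus day 1. Sensitive and resistant arms ran simultaneously from the same preparations.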

Mus musculus [15] = assay: The compound was evaluated for the median survival time (MST) in mice infected with cisplatin sensitive L1210 Leukemia (dose 15 mg/kg, ip), day 1; format: functional, organism-based; parameters: dose 15 mg/kg; procedure, shortened: as §1
Mus musculus [16] = assay: The compound was evaluated for the mean body weight change (BWC) in mice infected with cisplatin sensitive L1210 Leukemia (dose 20 mg/kg, ip),day 1; format: functional, organism-based; parameters: dose 20 mg/kg; procedure, shortened: as §4
Mus musculus [17] = assay: The compound was evaluated for the mean body weight change (BWC) in mice infected with cisplatin sensitive L1210 Leukemia (dose 10 mg/kg, ip),day 9; format: functional, organism-based; parameters: dose 10 mg/kg; procedure, shortened: as §1
Mus musculus [18] = assay: The compound was evaluated for the mean body weight change (BWC) in mice infected with cisplatin sensitive L1210 Leukemia (dose 15 mg/kg, ip),day 1; format: functional, organism-based; parameters: dose 15 mg/kg; procedure, shortened: as §1
Mus musculus [19] = assay: The compound was evaluated for the median survival time (MST) in mice infected with cisplatin sensitive L1210 Leukemia (dose 20 mg/kg, ip), day 9; format: functional, organism-based; parameters: dose 20 mg/kg; procedure, shortened: as §1
Mus musculus [20] = assay: The compound was evaluated for the mean body weight change (BWC) in mice infected with cisplatin sensitive L1210 Leukemia (dose 5 mg/kg, ip),day 1; format: functional, organism-based; parameters: dose 5 mg/kg; procedure, shortened: as §1
Mus musculus [21] = assay: The compound was evaluated for the median survival time (MST) in mice infected with cisplatin sensitive L1210 Leukemia (dose 10 mg/kg, ip), day 1; format: functional, organism-based; parameters: dose 10 mg/kg; procedure, shortened: as §1
Mus musculus [22] = organism: Mus musculus; assay: The compound was evaluated for the percentage increase in life span (ILS) based on dying mice only (excludes day 40 survivors) for following doses against L1210 Leukemia cell line, day5; format: functional, organism-based
Mus musculus [23] = assay: The compound was evaluated for the mean body weight change (BWC) in mice infected with cisplatin resistant L1210 Leukemia (dose 30 mg/kg, ip),day 1; format: functional, organism-based; parameters: dose 30 mg/kg; procedure, shortened: as §4
Mus musculus [24] = organism: Mus musculus; assay: The compound was evaluated for the percentage increase in life span (ILS) based on dying mice only (excludes day 40 survivors) for following doses against L1210 Leukemia cell line, day9; format: functional, organism-based
Mus musculus [25] = assay: The compound was evaluated for the mean body weight change (BWC) in mice infected with cisplatin resistant L1210 Leukemia (dose 20 mg/kg, ip),day 1; format: functional, organism-based; parameters: dose 20 mg/kg; procedure, shortened: as §4
Mus musculus [26] = organism: Mus musculus; assay: The compound was evaluated for the percentage increase in life span (ILS) based on dying mice only (excludes day 10 survivors) for following doses against L1210 Leukemia cell line, day5; format: functional, organism-based
Mus musculus [27] = assay: The compound was evaluated for the mean body weight change (BWC) in mice infected with cisplatin sensitive L1210 Leukemia (dose 20 mg/kg, ip),day 5; format: functional, organism-based; parameters: dose 20 mg/kg; procedure, shortened: as §1
Tumor Cell line [28] = assay: Evaluated in vitro for the log10 molecular concentration that caused […] tumor growth of 60 human tumor cell lines.; format: functional, cell-based; procedure, shortened: as §2
Mus musculus [29] = assay: The compound was evaluated for the median survival time (MST) in mice infected with cisplatin resistant L1210 Leukemia (dose 20 mg/kg, ip), day 1; format: functional, organism-based; parameters: dose 20 mg/kg; procedure, shortened: as §3
Mus musculus [30] = assay: The compound was evaluated for the mean body weight change (BWC) in mice infected with cisplatin sensitive L1210 Leukemia (dose 20 mg/kg, ip),day 9; format: functional, organism-based; parameters: dose 20 mg/kg; procedure, shortened: as §1
Mus musculus [31] = assay: The compound was evaluated for the median survival time (MST) in mice infected with cisplatin sensitive L1210 Leukemia (dose 40 mg/kg, ip), day 9; format: functional, organism-based; parameters: dose 40 mg/kg; procedure, shortened: as §1
Mus musculus [32] = assay: The compound was evaluated for the median survival time (MST) in mice infected with cisplatin sensitive L1210 Leukemia (dose 10 mg/kg, ip), day 5; format: functional, organism-based; parameters: dose 10 mg/kg; procedure, shortened: as §1
Mus musculus [33] = assay: The compound was evaluated for the median survival time (MST) in mice infected with cisplatin resistant L1210 Leukemia (dose 5 mg/kg, ip), day 1; format: functional, organism-based; parameters: dose 5 mg/kg; procedure, shortened: as §3
Mus musculus [34] = assay: The compound was evaluated for the median survival time (MST) in mice infected with cisplatin sensitive L1210 Leukemia (dose 80 mg/kg, ip), day 9; format: functional, organism-based; parameters: dose 80 mg/kg; procedure, shortened: as §1
Mus musculus [35] = assay: The compound was evaluated for the median survival time (MST) in mice infected with cisplatin sensitive L1210 Leukemia (dose 40 mg/kg, ip), day 5; format: functional, organism-based; parameters: dose 40 mg/kg; procedure, shortened: as §1
Mus musculus [36] = assay: The compound was evaluated for the mean body weight change (BWC) in mice infected with cisplatin sensitive L1210 Leukemia (dose 80 mg/kg, ip),day 5; format: functional, organism-based; parameters: dose 80 mg/kg; procedure, shortened: as §1
Mus musculus [37] = assay: The compound was evaluated for the mean body weight change (BWC) in mice infected with cisplatin resistant L1210 Leukemia (dose 5 mg/kg, ip),day 1; format: functional, organism-based; parameters: dose 5 mg/kg; procedure, shortened: as §4
Mus musculus [38] = assay: The compound was evaluated for the median survival time (MST) in mice infected with cisplatin sensitive L1210 Leukemia (dose 10 mg/kg, ip), day 9; format: functional, organism-based; parameters: dose 10 mg/kg; procedure, shortened: as §1
Mus musculus [39] = assay: The compound was evaluated for the median survival time (MST) in mice infected with cisplatin sensitive L1210 Leukemia (dose 20 mg/kg, ip), day 5; format: functional, organism-based; parameters: dose 20 mg/kg; procedure, shortened: as §1
Mus musculus [40] = assay: The compound was evaluated for the mean body weight change (BWC) in mice infected with cisplatin sensitive L1210 Leukemia (dose 30 mg/kg, ip),day 1; format: functional, organism-based; parameters: dose 30 mg/kg; procedure, shortened: as §1
Mus musculus [41] = assay: The compound was evaluated for the median survival time (MST) in mice infected with cisplatin sensitive L1210 Leukemia (dose 80 mg/kg, ip), day 5; format: functional, organism-based; parameters: dose 80 mg/kg; procedure, shortened: as §1
Mus musculus [42] = assay: The compound was evaluated for the median survival time (MST) in mice infected with cisplatin resistant L1210 Leukemia (dose 30 mg/kg, ip), day 1; format: functional, organism-based; parameters: dose 30 mg/kg; procedure, shortened: as §3
Mus musculus [43] = assay: The compound was evaluated for the mean body weight change (BWC) in mice infected with cisplatin sensitive L1210 Leukemia (dose 40 mg/kg, ip),day 5; format: functional, organism-based; parameters: dose 40 mg/kg; procedure, shortened: as §1

[Bis(aminomethyl)pentamethylenesilane]dichloropaltinum(II)
Log LC50 (Tumor Cell line [1]): > -4.01

[Bis(aminomethyl)dimethylsilane]dichloroplatinum (II)
BWC (Mus musculus [2]): -0.9 g
MST (Mus musculus [3]): 21.5 days
GI50 (Tumor Cell line [4]): 20.4 µM
MST (Mus musculus [5]): 18.3 days
ILS (Mus musculus [6]): 152%
MST (Mus musculus [7]): 16.8 days
BWC (Mus musculus [8]): -4.3 g
MST (Mus musculus [9]): 21.5 days
ILS (Mus musculus [10]): 83%
BWC (Mus musculus [11]): -2.9 g
ILS (Mus musculus [12]): 88%
ILS (Mus musculus [13]): 138%
BWC (Mus musculus [14]): -0.4 g
MST (Mus musculus [15]): 16.3 days
BWC (Mus musculus [16]): -1 g
BWC (Mus musculus [17]): -0.2 g
BWC (Mus musculus [18]): -1.7 g
MST (Mus musculus [19]): 22.5 days
BWC (Mus musculus [20]): -0.4 g
MST (Mus musculus [21]): 22.5 days and 10.5 days
ILS (Mus musculus [22]): 248%
BWC (Mus musculus [23]): -2.5 g
ILS (Mus musculus [24]): 31%
BWC (Mus musculus [25]): -2.7 g
ILS (Mus musculus [26]): 109%
BWC (Mus musculus [27]): -0.6 g
TGI (Tumor Cell line [28]): 83.2 µM
MST (Mus musculus [29]): 13.8 days
BWC (Mus musculus [30]): -0.2 g
MST (Mus musculus [31]): 11.7 days
MST (Mus musculus [32]): 18 days
MST (Mus musculus [33]): 12.5 days
MST (Mus musculus [34]): 6.3 days
MST (Mus musculus [35]): 30 days
BWC (Mus musculus [36]): -3.5 g
BWC (Mus musculus [37]): 0.1 g
MST (Mus musculus [38]): 15.5 days
MST (Mus musculus [39]): 20.5 days
BWC (Mus musculus [40]): -1.1 g
MST (Mus musculus [41]): 11.8 days
MST (Mus musculus [42]): 14.8 days
BWC (Mus musculus [43]): -0.9 g

[Bis(aminomethyl)diethylsilane]tetrachloroplatinum(IV)
Log LC50 (Tumor Cell line [1]): > -4.02
